Reference: ChEMBL document CHEMBL4665801, “Pyrazole-Based Lactate Dehydrogenase Inhibitors with Optimized Cell Activity and Pharmacokinetic Properties” (J Med Chem, 2020)
Active and inactive are the calls of the source.

Key:
[1] = biological target: T1, L-lactate dehydrogenase A chain (Homo sapiens, UniProt P00338); assay: Inhibition of recombinant human LDHA using sodium pyruvate as substrate preincubated for 5 mins followed by diaphorase/resazurin addition and measured after 20 mins by fluorescence based assay
[2] = biological target: T1, L-lactate dehydrogenase A chain; assay: Inhibition of LDHA in human A673 cells assessed as decrease in lactate production incubated for 2 hrs by lactate oxidase-coupled fluorescence based assay; format: cell-based
A673 = assay: Cytotoxicity against human A673 cells assessed as reduction in cell viability after 48 hrs by CellTiter-Glo assay; format: functional, cell-based; conditions: A673, 48 h
[3] = biological target: T1, L-lactate dehydrogenase A chain; assay: Inhibition of LDHA in human MIA PaCa-2 cells assessed as decrease in lactate production incubated for 2 hrs by lactate oxidase-coupled fluorescence based assay; format: cell-based
MIA PaCa-2 = assay: Cytotoxicity against human MIA PaCa-2 cells assessed as reduction in cell viability after 48 hrs by CellTiter-Glo assay; format: functional, cell-based; conditions: MIA PaCa-2, 48 h
[4] = biological target: T1, L-lactate dehydrogenase A chain; assay: Inhibition of GS[HiBiT]GS-tagged LDHA (unknown origin) expressed in HEK-293T cells measured after 1 hr by […]; format: cell-based
In short: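 HEK293T cells were transiently transfected for 24 h with CMV-driven LDHA carrying a C-terminal GS[HiBiT]GS tag, then reseeded at 2500 cells/well in DPBS with Ca/Mg and 1 g/L glucose. […] Cells were lysed with NP40, and 11S (100 nM final) plus furimazine was added.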

[5] = biological target: T1, L-lactate dehydrogenase A chain; assay: Binding affinity to human His-tagged LDHA by SPR analysis
In short: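 SPR on a Mass-1 instrument gave K_D and k_off. Residence time τ was calculated as 1/k_off (s⁻¹).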

[6] = biological target: L-lactate dehydrogenase B chain (Homo sapiens) (UniProt P07195); assay: Inhibition of recombinant human LDHB using sodium pyruvate as substrate preincubated for 5 mins followed by diaphorase/resazurin addition and measured after 20 mins by fluorescence based assay
Sus scrofa = species on record: Sus scrofa; assay: Inhibition of porcine heart MDH using malic acid as substrate preincubated for 10 mins followed by substrate addition and measured after 5 mins by resazurin based fluorescence based assay; conditions: time 15.0 min
[7] = In vivo inhibition of LDH in human A673 cells xenografted athymic nude CrTac:NCr-Foxn1nu mouse assessed as tumor residual LDH activity at 50 mg/kg, iv after 1 hr by UV-VIS spectrometric method relative to control; format: functional
In short: (§1)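 Female athymic nude mice carried SQ A673 flank xenografts (2 million cells) and received a single IV dose of 50 mg/kg in PBS-based vehicle. Four mice per time point were sacrificed at 1, 3, 6 and 24 h. Frozen tumor (10–50 mg) was pulverized and lysed in PBS pH 7.4 with 0.1% Triton X-100 on ice for 1 h. Cleared lysate (10–20 μg) was assayed with 10 mM pyruvate and 0.3 mM final NADH, reading NADH oxidation at 340 nm at 37 °C.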

Mus musculus [8] = assay: In vivo inhibition of LDH in human A673 cells xenografted athymic nude CrTac:NCr-Foxn1nu mouse assessed as reduction in tumor LDH activity at 50 mg/kg, iv after 6 hrs by UV-VIS spectrometric method relative to control; format: functional; in short: as §1
Mus musculus [9] = assay: In vivo inhibition of LDH in human A673 cells xenografted athymic nude CrTac:NCr-Foxn1nu mouse assessed as reduction in tumor LDH activity at 50 mg/kg, iv after 1 hr by NADH-based UV-VIS spectrometric method relative to control; format: functional, organism-based; in short: as §1

Chain of L-lactate dehydrogenase B chain (Homo sapiens) (P07195 2-334 limits assumed): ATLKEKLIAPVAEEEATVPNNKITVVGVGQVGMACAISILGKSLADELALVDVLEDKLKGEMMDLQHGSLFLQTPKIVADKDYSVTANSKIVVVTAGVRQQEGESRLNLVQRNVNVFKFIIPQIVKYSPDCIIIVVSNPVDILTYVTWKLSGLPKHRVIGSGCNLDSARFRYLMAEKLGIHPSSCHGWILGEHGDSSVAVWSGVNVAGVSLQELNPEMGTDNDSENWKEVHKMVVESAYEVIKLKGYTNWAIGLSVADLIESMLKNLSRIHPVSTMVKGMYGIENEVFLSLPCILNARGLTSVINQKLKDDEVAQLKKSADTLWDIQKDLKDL

Row | IC50 [1] | IC50 [2] | IC50 [3] | IC50 [4] | Kd [5] | inhibition [6] | inhibition (Sus scrofa) | Structure (SMILES) | IC50 (A673) | IC50 (MIA PaCa-2) | Activity [7] | inhibition (Mus musculus [8]) | inhibition (Mus musculus [9])
1 | 0.202 µM | 0.487 µM | 0.424 µM | 0.178 µM | 0.000123 µM | Active | inactive | NS(=O)(=O)c1ccc(Cc2c(-c3ccc(F)c(C#CCC4CCCC4)c3)nn(-c3nc(C(=O)O)cs3)c2CC2CC2)cc1F | 0.939 µM | 0.848 µM | – | – | –
2 | 0.201 µM | 0.403 µM | 0.434 µM | 0.183 µM | – | Active | inactive | NS(=O)(=O)c1ccc(Cc2c(-c3cccc(C#Cc4ccc(C5CC5)s4)c3)nn(-c3nc(C(=O)O)cs3)c2CC2CC2)cc1F | 0.332 µM | 0.342 µM | <40% | Active | Active
